Experimental data: paper PMC6796888 (ACS Omega, 2019)

Experiments:
E. coli ATCC 25922 = test: In vitro screening, % growth inhibition at 250 μg/mL; type: cell-based, Escherichia coli; details: Escherichia coli, ATCC25922, 24 h, read-out: % inhibition at 250 μg/mL
Procedure, shortened: (§1)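 Test compounds dissolved in DMSO and diluted in test medium. Mid-log cultures diluted in nutrient broth to McFarland standard and treated with 250 μg/mL in 96-well plates, 37 °C, 160 rpm, 24 h. Growth read as OD at 580 nm; % inhibition calculated from absorbance against untreated growth. Run twice on different occasions.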

P. auroginosa MTCC 2453 = test: as above; type: cell-based, Pseudomonas auroginosa; details: Pseudomonas, MTCC2453, 24 h, read-out: % inhibition at 250 μg/mL
Procedure, shortened: as §1

E. faecalis MTCC 439 = test: as above; type: cell-based, Enterococcus faecalis; details: Enterococcus faecalis, MTCC439, 24 h, read-out: % inhibition at 250 μg/mL
Procedure, shortened: as §1

S. pneumoniae MTCC 655 = test: as above; type: cell-based, Streptococcus pneumoniae; details: Streptococcus pneumoniae, MTCC655, 24 h, read-out: % inhibition at 250 μg/mL
Procedure, shortened: as §1

S. typhimurium = test: Synergistic assay with ciprofloxacin; type: cell-based, Salmonella typhimurium
E. coli = test: Synergistic assay with ciprofloxacin; type: cell-based, Escherichia coli; details: E. coli; 4l combined with CIP
E. faecalis = test: Synergistic assay with ciprofloxacin; type: cell-based, Enterococcus faecalis
S. pneumoniae = test: Synergistic assay with ciprofloxacin; type: cell-based, Streptococcus pneumoniae
P. aeruginosa = test: Synergistic assay with ciprofloxacin; type: cell-based; details: P. aeruginosa; 4l combined with CIP

| MIC in combination (S. typhimurium; S. typhimurium, 4l combined with CIP) | MIC (S. typhimurium; Salmonella enterica, TYPHIMURIUM, read-out: MIC alone) | MIC in combination (E. coli) | MIC in combination (E. faecalis; E. faecalis, 4l combined with CIP) | MIC (E. faecalis; Enterococcus faecalis, read-out: MIC alone) | MIC in combination (S. pneumoniae; S. pneumoniae, 4l combined with CIP) | MIC (S. pneumoniae; Streptococcus pneumoniae, read-out: MIC alone) | MIC in combination (P. aeruginosa) | Structure (SMILES) | inhibition at 250 µg/mL (E. coli ATCC 25922) | inhibition at 250 µg/mL (P. auroginosa MTCC 2453) | inhibition at 250 µg/mL (E. faecalis MTCC 439) | inhibition at 250 µg/mL (S. pneumoniae MTCC 655) |
| --- | --- | --- | --- | --- | --- | --- | --- | --- | --- | --- | --- | --- |
| – | – | – | – | – | – | – | – | CNC1=C([N+](=O)[O-])C2(C(=O)Nc3ccc(Cl)cc32)c2c(c3ccccc3oc2=O)O1 (stereo not drawn) [Compound 4j] | 45.8% | 23.1% | 27.2% | 27.8% |
| – | – | – | – | – | – | – | – | CNC1=C([N+](=O)[O-])C2(C(=O)Nc3ccc(Br)cc32)c2c(c3ccccc3oc2=O)O1 (stereo not drawn) [Compound 4k] | 32% | 4.61% | 18.1% | 19.7% |
| – | – | – | – | – | – | – | – | CNC1=C([N+](=O)[O-])C2(C(=O)Nc3ccccc32)c2c(c3ccccc3oc2=O)O1 (stereo not drawn) [Compound 4i] | 15.4% | 6.58% | 7.5% | 1.96% |
| – | – | – | – | – | – | – | – | CNC1=C([N+](=O)[O-])C2(C(=O)Nc3ccccc32)C2=C(CC(C)(C)CC2=O)O1 (stereo not drawn) [Compound 4a, 7,7-Dimethyl-2-(methylamino)-3-nitro-7,8-dihydrospiro[chromene-4,3′-indoline]-2′,5(6 H)-dione] | 43.2% | 37.3% | 41.5% | 29.7% |
| 0.25 µg/mL | 0.25 µg/mL | 0.125 µg/mL | 0.0625 µg/mL | 0.25 µg/mL | 0.0625 µg/mL | 0.25 µg/mL | 0.5 µg/mL | O=C(O)c1cn(C2CC2)c2cc(N3CCNCC3)c(F)cc2c1=O [CIP, ciprofloxacin, reference compound] | – | – | – | – |
